In ChEMBL document CHEMBL1131195, “Antileishmanial chalcones: statistical design, synthesis, and three-dimensional quantitative structure-activity relationship analysis” (J Med Chem, 1998) one finds IC50 data, which are given here for 73 compounds.

For experiment [1], the system named is Leishmania donovani. Description: Tested in vitro for anti-leishmanial activity against Leishmania donovani. The format is functional, organism-based. In outline:
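In vitro assay using Leishmania donovani promastigotes incubated with increasing chalcone concentrations, with inhibition of parasite proliferation as the read-out.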

The nature of experiment [2]: Inhibitory activity against phytohemagglutininin A-induced proliferation of human lymphocytes. It counts as functional. In outline:
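Human lymphocytes stimulated with phytohemagglutinin A were incubated in vitro with increasing concentrations of each chalcone, and inhibition of their proliferation was measured.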

Experiment [3] is described as follows: Inhibitory activity against phytohemagglutininin A-induced proliferation of human lymphocytes; Not tested due to low solubility. The format is functional.

In the case of `COc1cc(/C=C/C(=O)c2cccc(O)c2)cc(OC)c1`, the values for the IC50 in experiment [1] and in experiment [2] were 3.7 µM and 3.2 µM, respectively.
As to `CCCCOc1cccc(C(=O)/C=C/c2ccc(OC)cc2OC)c1`, the half-inhibitory concentration (IC50) (as a rule, the concentration that gives 50% inhibition) in experiment [1] amounted to 20 µM; in experiment [2], 65 µM.
In the same order, the values of `C=CC(C)(C)c1cc(/C=C/C(=O)c2ccc(O)cc2)c(OC)cc1O` [LICOAGROCHACONE A] are 13 µM and 48 µM.
Regarding `O=C(/C=C/c1ccccc1)c1ccc(O)cc1` [4'-HYDROXYCHALCONE], the IC50 in experiment [1] is 16 µM; in experiment [2] it was 28 µM.
Turning to `CCCCOc1ccc(C(=O)/C=C/c2c(OC)cccc2OC)cc1`, inhibition in experiment [1] was half-maximal at 104 µM (IC50).
In the case of `CCCCOc1ccccc1C(=O)/C=C/c1cc(OC)cc(OC)c1`, the concentration for half-maximal inhibition (IC50) in experiment [1] is 7.2 µM; in experiment [2], 13 µM.
On the same counts, the results for `O=C(/C=C/c1ccccc1)c1ccccc1` [CHALCONE] are 20 µM and 21 µM.
On the same counts, the results for `COc1ccc(OC)c(/C=C/C(=O)c2ccc(O)cc2)c1` are 23 µM and 22 µM.
On the same counts, the results for `COc1ccc(C(=O)/C=C/c2ccc(F)c(F)c2)c(OC)c1` are 16 µM and 5.3 µM.
As to `COc1cc(/C=C/C(=O)c2ccccc2N(C)C)cc(OC)c1`, the IC50 came to 7.3 µM in experiment [1] and 5.7 µM in experiment [2].
As for `COc1cccc(C(=O)/C=C/c2ccc(OC)cc2OC)c1`, the half-inhibitory concentration (IC50) in experiment [1] came to 18 µM; in experiment [2], 42 µM.
On the same counts, the results for `COc1ccc(/C=C/C(=O)c2cccc([N+](=O)[O-])c2)c(OC)c1` are 8.6 µM and 18 µM.
Take `COc1ccc(C(=O)/C=C/c2cccc(Oc3ccccc3)c2)c(OC)c1OC`: the IC50 in experiment [1] amounted to 8.7 µM; in experiment [2], 17 µM.
`COc1ccc(/C=C/C(=O)c2ccccc2)c(OC)c1`: the IC50 in experiment [1] was 15 µM; in experiment [2], 48 µM.
Consider `O=C(/C=C/c1ccc(F)cc1)c1ccc(F)cc1`, for which the half-inhibitory concentration (IC50) in experiment [1] is 15 µM; in experiment [2], 22 µM.
In the same order, the values of `COc1cc(O)cc(C)c1/C=C/C(=O)c1ccc(O)cc1` are 39 µM and 53 µM.
`O=C(/C=C/c1ccc(O)c(O)c1)c1ccc(O)cc1O` [BUTEIN]: the results for the IC50 in experiment [1] and in experiment [2] were 66 µM and 16 µM, respectively.
On the same counts, the results for `COc1cccc(OC)c1/C=C/C(=O)c1ccc(O)cc1` are 82 µM and 60 µM.
For `COc1cc(/C=C/C(=O)c2cccc(N(C)C)c2)cc(OC)c1`, the IC50 in experiment [1] turned out to be 5.8 µM; in experiment [2] it was 5 µM.
On the same counts, the results for `O=C(/C=C/c1ccccc1)c1ccc(F)cc1` are 15 µM and 23 µM.
As to `COc1ccc(/C=C/C(=O)c2ccc(O)cc2)c(OC)c1`, the IC50 in experiment [1] was 48 µM; in experiment [2], 71 µM.
On the same counts, the results for `COc1ccc(/C=C/C(=O)c2ccccc2OC)c(OC)c1` are 16 µM and 26 µM.
Take `COc1cc(/C=C/C(=O)c2ccccc2O)cc(OC)c1`: the half-inhibitory concentration (IC50) in experiment [1] was 3.8 µM; in experiment [2] it was 8.1 µM.
In the same order, the values of `COc1cc(/C=C/C(=O)c2ccc(O)cc2)cc(OC)c1` are 12 µM and 14 µM.
Consider `COc1ccc(/C=C/C(=O)c2ccccc2Br)c(OC)c1`, for which the IC50 in experiment [1] stood at 14 µM; in experiment [2], 35 µM.
Take `C=CCOc1ccc(C(=O)/C=C/c2cccc(OC)c2OC)cc1`: the IC50 in experiment [1] is 49 µM; in experiment [2] it was 96 µM.
With `C=CCOc1ccc(C(=O)/C=C/c2ccc(OC)c(OC)c2)cc1`, the IC50 is 60 µM in experiment [1] and 51 µM in experiment [2].
Regarding `COc1ccc(C(=O)/C=C/c2cccc(F)c2)c(OC)c1OC`, the 50% inhibitory concentration (IC50) in experiment [1] stood at 9.7 µM; in experiment [2], 6.4 µM.
`COc1ccc(/C=C/C(=O)c2cccc(Br)c2)c(OC)c1`: the IC50 in experiment [1] was determined as 16 µM; in experiment [2], 37 µM.
In the same order, the values of `COc1ccc(C(=O)/C=C/c2cccc(N(C)C)c2)c(OC)c1OC` are 20 µM and 26 µM.
On to `O=C(/C=C/c1ccc(F)cc1)c1ccc(C2CCCCC2)cc1`, for which the IC50 amounted to 27 µM in experiment [1] and 74 µM in experiment [2].
With `CCCCOc1ccccc1/C=C/C(=O)c1ccc(OC)c(OC)c1OC`, the results for the IC50 in experiment [1] and in experiment [2] were 26 µM and 52 µM, respectively.
In the same order, the values of `COc1ccc(C(=O)/C=C/c2ccc(Cl)cc2Cl)c(OC)c1OC` are 6.3 µM and 7.8 µM.
As to `COc1cc(/C=C/C(=O)c2ccc(OC)c(OC)c2OC)cc(OC)c1`, the half-maximal inhibitory concentration (IC50) is 8.3 µM in experiment [1] and 8.7 µM in experiment [2].
On the same counts, the results for `CN(C)c1ccc(/C=C/C(=O)c2ccc(O)cc2)cc1` are 79 µM and 130 µM.
Consider `CCCc1cc(/C=C/C(=O)c2ccc(O)cc2)c(OC)cc1O`, for which the half-inhibitory concentration (IC50) in experiment [1] was determined as 26 µM; in experiment [2] it was 41 µM.
Turning to `COc1ccc(C(=O)/C=C/c2ccc(C#N)cc2)c(OC)c1OC`, the 50% inhibitory concentration (IC50) in experiment [1] is 8.6 µM; in experiment [2] it was 5.4 µM.
In the same order, the values of `COc1ccc(C(=O)/C=C/c2ccccc2O)c(OC)c1OC` are 9.3 µM and 9 µM.
Consider `COc1cc(O)ccc1/C=C/C(=O)c1ccc(N(C)C)cc1`, for which the IC50 in experiment [1] was determined as 49 µM; in experiment [2], 111 µM.
Turning to `C=CCOc1ccc(C(=O)/C=C/c2cc(OC)cc(OC)c2)cc1`, the IC50 in experiment [1] came to 27 µM; in experiment [2], 25 µM.
With `COc1cc(/C=C/C(=O)c2ccccc2F)cc(OC)c1`, the values for the IC50 in experiment [1] and in experiment [2] were 3.5 µM and 6 µM, respectively.
`C=CCOc1ccc(C(=O)/C=C/c2cc(OC)c(CCCC)c(OC)c2)cc1`: the results for the concentration for half-maximal inhibition (IC50) in experiment [1] and in experiment [3] were 90 µM and “Not Active”, respectively.
For the compound `COc1ccc(OC)c(C(=O)/C=C/c2ccc(Cl)cc2Cl)c1`, the IC50 turned out to be 7.8 µM in experiment [1] and 5.7 µM in experiment [2].
Regarding `COc1ccc(/C=C/C(=O)c2ccc(OC)cc2)cc1` [4,4'-DIMETHOXYCHALCONE], the figures for the IC50 in experiment [1] and in experiment [2] were 106 µM and 112 µM, respectively.
Turning to `COc1cccc(/C=C/C(=O)c2ccc(O)cc2)c1OC`, the values for the IC50 in experiment [1] and in experiment [2] were 89 µM and 70 µM, respectively.
On the same counts, the results for `COc1cc(/C=C/C(=O)c2ccccc2[N+](=O)[O-])cc(OC)c1` are 3.4 µM and 3.7 µM.
On to `C=CCOc1ccc(C(=O)/C=C/c2cc(OC)c(CCCCCC)c(OC)c2)cc1`, for which the half-maximal inhibitory concentration (IC50) in experiment [1] was found to be 19 µM; in experiment [2] it was 15 µM.
With `COc1ccc(C(=O)/C=C/c2ccc([N+](C)(C)C)cc2)c(OC)c1OC`, the IC50 was determined as 21 µM in experiment [1] and 35 µM in experiment [2].
In the same order, the values of `C=CCOc1ccc(C(=O)/C=C/c2cc(OCC=C)ccc2OCC=C)cc1` are 38 µM and 61 µM.
`CN(C)c1ccc(/C=C/C(=O)c2ccc(N(C)C)cc2)cc1`: the half-inhibitory concentration (IC50) is 30 µM in experiment [1] and “Not Active” in experiment [3].
For `O=C(/C=C/c1ccc(O)cc1)c1ccc(O)cc1` [4,4'-DIHYDROXYCHALCONE], the values for the IC50 in experiment [1] and in experiment [2] were 83 µM and 59 µM, respectively.
Regarding `O=C(/C=C/c1ccc([N+](=O)[O-])cc1)c1ccc([N+](=O)[O-])cc1`, the IC50 turned out to be 26 µM in experiment [1] and 51 µM in experiment [2].
For `COc1ccc(C(=O)/C=C/c2ccccc2[N+](=O)[O-])c(OC)c1OC`, the results for the IC50 in experiment [1] and in experiment [2] were 5.9 µM and 7 µM, respectively.
On the same counts, the results for `COc1cc(/C=C/C(=O)c2cccc(F)c2)cc(OC)c1` are 5.5 µM and 9.2 µM.
On the same counts, the results for `COc1ccc(C(=O)/C=C/c2ccc(F)cc2F)c(OC)c1` are 27 µM and 12 µM.
For the compound `C=CCOc1ccc(C(=O)/C=C/c2cc(OC)ccc2OC)cc1`, the half-maximal inhibitory concentration (IC50) was 73 µM in experiment [1] and 55 µM in experiment [2].
On the same counts, the results for `C=CCOc1ccc(C(=O)/C=C/c2cc(OC)c(OC)c(OC)c2)cc1` are 41 µM and 30 µM.
Regarding `CCCCCCOc1ccc(C(=O)/C=C/c2ccccc2)cc1`, the half-inhibitory concentration (IC50) in experiment [1] turned out to be 62 µM; in experiment [2], 99 µM.
On the same counts, the results for `O=C(/C=C/c1ccc(Oc2ccccc2)cc1)c1ccc(F)cc1` are 42 µM and 33 µM.
As for `COc1c(/C=C/C(=O)c2ccc(O)cc2)ccc(O)c1C`, the IC50 stood at 22 µM in experiment [1] and 27 µM in experiment [2].
In the same order, the values of `COc1cc(OC)c(OC)cc1/C=C/C(=O)c1ccc(O)cc1` are 16 µM and 28 µM.
On the same counts, the results for `CCCCCCc1cc(/C=C/C(=O)c2ccc(O)cc2)c(OC)cc1O` are 9.7 µM and 46 µM.
As for `COc1cc(/C=C/C(=O)c2ccc(O)cc2O)ccc1O` [HOMOBUTEIN], the 50% inhibitory concentration (IC50) in experiment [1] is 16 µM; in experiment [2] it was 31 µM.
As for `COc1cc(/C=C/C(=O)c2ccc([N+](=O)[O-])cc2)cc(OC)c1`, the IC50 in experiment [1] came out at 16 µM; in experiment [2], 20 µM.
As to `COc1ccc(/C=C/C(=O)c2ccccc2O)c(OC)c1`, the 50% inhibitory concentration (IC50) came out at 35 µM in experiment [1] and 144 µM in experiment [2].
On to `COc1cc(O)ccc1/C=C/C(=O)c1ccc(O)cc1` [ECHINATIN], for which the IC50 in experiment [1] was found to be 68 µM; in experiment [2], 94 µM.
In the same order, the values of `C=CCOc1ccc(C(=O)/C=C/c2c(OC)cccc2OC)cc1` are 81 µM and 96 µM.
As to `CCCCOc1ccc(C(=O)/C=C/c2cc(OC)cc(OC)c2)cc1`, the half-inhibitory concentration (IC50) came out at 35 µM in experiment [1] and 52 µM in experiment [2].
On the same counts, the results for `COc1cc(OC)c(/C=C/C(=O)c2ccc(O)cc2)c(OC)c1` are 106 µM and 44 µM.
As to `COc1cc(/C=C/C(=O)c2ccc(C3CCCCC3)cc2)cc(OC)c1`, the half-inhibitory concentration (IC50) in experiment [1] stood at 31 µM; in experiment [2], 39 µM.
In the same order, the values of `COc1ccc(C(=O)/C=C/c2cccc([N+](=O)[O-])c2)c(OC)c1OC` are 17 µM and 36 µM.
In the same order, the values of `COc1ccc(C(=O)/C=C/c2ccccc2F)c(OC)c1OC` are 15 µM and 11 µM.
On the same counts, the results for `COc1ccc(/C=C/C(=O)c2ccc(F)cc2F)c(OC)c1` are 26 µM and 74 µM.
